Measured values pooled from the literature.
Lines come from different studies, so protocols differ.
HTR2C: 5-hydroxytryptamine receptor 2C (HTR2C, Homo sapiens, UniProt P28335)
HTR2B: 5-hydroxytryptamine receptor 2B (HTR2B, Homo sapiens, UniProt P41595)

| SMILES | target | assay | conditions | endpoint | value |
| --- | --- | --- | --- | --- | --- |
| COc1cc(C(F)(F)F)c(OC)cc1C1CCCNC1 (stereo not drawn) | HTR2C | calcium signal, agonist | – | Emax | 31% |
| CCOC(=O)Cc1c2c3c(cc(OC)c(OC)c3c3cc(OC)c(OC)cc13)CCN2C | HTR2B | ligand displacement, radioligand | 10 µM | inhibition | 43% |
| CC[C@H](C)[C@H](NC(=O)[C@H](CO)NC(=O)[C@H](Cc1ccc(O)cc1)NC(=O)[C@H](CC(=O)O)NC(=O)[C@H](CO)NC(=O)[C@@H](NC(=O)[C@H](Cc1ccccc1)NC(=O)[C@@H](NC(=O)CNC(=O)[C@H](CCC(=O)O)NC(=O)[C@@H](C)NC(=O)[C@@H](N)Cc1ccc(O)cc1)[C@@H](C)O)[C@@H](C)CC)C(=O)N[C@@H](C)C(=O)N[C@@H](CCSC)C(=O)N[C@@H](CC(=O)O)C(=O)N[C@@H](CCCCN)C(=O)N[C@H](C(=O)N[C@@H](Cc1c[nH]cn1)C(=O)N[C@@H](CCC(N)=O)C(=O)N[C@@H](CCC(N)=O)C(=O)N[C@@H](CC(=O)O)C(=O)N[C@@H](Cc1ccccc1)C(=O)N[C@H](C(=O)N[C@@H](CC(N)=O)C(=O)N[C@@H](Cc1c[nH]c2ccccc12)C(=O)N[C@@H](CC(C)C)C(=O)N[C@@H](CC(C)C)C(=O)N[C@@H](C)C(=O)N[C@@H](CCC(N)=O)C(=O)NCC(=O)N1CCC[C@H]1C(=O)N[C@@H](CO)C(=O)N[C@@H](CO)C(=O)NCC(=O)N[C@@H](C)C(=O)N1CCC[C@H]1C(=O)N1CCC[C@H]1C(=O)N1CCC[C@H]1C(=O)N[C@@H](CO)C(=O)N[C@@H](CCCCN)C(N)=O)C(C)C)[C@@H](C)CC | Glucagon receptor (Mus musculus, UniProt Q61606) | cAMP, agonist | – | Emax | < 20% |
| CN1CCC[C@H]1c1cccnc1 | HTR2C | ligand displacement | 50 µM | inhibition | -24.7% |
| [2H]c1c([2H])c([C@]2([2H])CCCN2C(=O)C(C)(C)Oc2ccc3cn[nH]c3c2)c([2H])c([2H])c1C([2H])([2H])[2H] | Serine/threonine-protein kinase Nek6 (NEK6, Homo sapiens, UniProt Q9HC98) | binding, competition with immobilised ligand | 1 µM | remaining binding | 100% |
| CCCC(NCCc1cc(OC)c(C#N)cc1OC)c1ccccc1O (stereo not drawn) | HTR2C | calcium signal, agonist | – | Emax | 56% |
| COc1cc2c3c(c1OC)-c1c(cccc1OC)CC3N(C)CC2 (racemic) | HTR2C | ligand displacement, radioligand | 10 µM | inhibition | 51% |
| Nc1ncnc2c1ncn2[C@@H]1O[C@H](C[C@@H](N)CC[C@H](N)C(=O)O)[C@@H](O)[C@H]1O | mRNA cap guanine-N(7) methyltransferase (RNMT, Homo sapiens, UniProt O43148) | enzyme activity, inhibitor | 3.125 µM | inhibition | 40.9% |
| COc1cc2c(cc1OC)-c1c(OC)c(OC)cc3c1[C@H](C2)N(C)CC3 | HTR2B | ligand displacement, radioligand | 10 µM | inhibition | 92% |
| CC(C)CC(=O)OC[C@H]1O[C@@](C#N)(c2ccc3c(N)ncnn23)[C@H](O)[C@@H]1O | Prostaglandin G/H synthase 1 (PTGS1, Homo sapiens, UniProt P23219) | enzyme activity, inhibitor | 20 µM | inhibition | 6% |
| COc1cc2c3c(c1OC)-c1c(OC)ccc(O)c1CC3N(C)CC2 (stereo not drawn) | HTR2C | ligand displacement, radioligand | 10 µM | inhibition | 60% |
| c1cncc([C@@H]2CCCN2)c1 | HTR2B | ligand displacement | 50 µM | inhibition | -2.22% |
